Data set [1] is described as follows: Steady-state plasma concentrations of PMB. In kind it is in vivo. As to conditions: human, iv. The essentials:
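Blood drawn after ≥48 h of dosing; peak taken immediately after infusion end. Samples centrifuged 885 g, 10 min; supernatant stored −80°C. PMB1 and PMB2 measured by UPLC-MS/MS on a C18 column (2.6 μm, 3.0 × 50 mm), 40°C, 0.3 ml/min. Gradient: 0.1% formic acid in water versus acetonitrile. Total PMB is the sum of PMB1 and PMB2.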

In data set [2] the test system is critically ill patients. Briefly: PMB-induced acute kidney injury. In kind it is in vivo, human. The essentials:
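ICU adults (>18 years) with MDR Gram-negative infection, given intravenous PMB (sulfate) for ≥2 days with plasma monitoring. Excluded: baseline serum creatinine >1.5 mg/dl or prior renal replacement. AKI (KDIGO) was a serum creatinine rise ≥0.3 mg/dl within 48 h, >1.5-fold within 7 days, or urine output <0.5 ml/kg/h for >6 h.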

Data set [3] has as its system critically ill patients. As to the kind of experiment: Clinical outcome during intravenous PMB treatment. In kind it is in vivo, human. The essentials:
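Single-centre ICU cohort, August 2020–July 2022: adults on intravenous PMB for ≥2 days with MDR Gram-negative infection. Excluded: baseline creatinine >1.5 mg/dl, prior renal replacement, or a changed maintenance dose. Prognosis and adverse events were taken from hospital records. AKI and non-AKI groups were compared by chi-square or Fisher's exact test.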

Data set [4] in a line: Estimation of PMB AUC0-24 from timed steady-state plasma concentrations. In kind it is in vivo, human. As to conditions: mean ± SD; for AUC(0-t): human, iv, AUC0–24, trapezoidal area.
The subject of data set [5] is critically ill patients. In kind it is in vivo, human. Put shortly:
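Intravenous dosing: 2.5 mg/kg loading dose (not all patients), then 2.5–3 mg/kg/day in two divided doses. After ≥48 h, mid-interval plasma concentration was sampled 6 h post-dose. Variables with p < 0.05 in univariate logistic regression entered forward-stepwise multivariate regression, with fit checked by Hosmer–Lemeshow. ROC cutoff was taken at the maximum Youden index. AKI probability came from a logistic equation on C1/2t.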

A further data set relates to patients receiving PMB. Particulars: cited from earlier work.
Setting [6] is: one-compartment model, AKI (n = 30).
The mark [7] stands for this setting: one-compartment model, Non-AKI (n = 25).
[8] abbreviates: one-compartment model, Overall (n = 55).

Where a SMILES comes first, the peptide text is derived from it. Bridges are numbered along the chain shown (N, C = ends). [ ]: non-standard residue; d: D form. The star is where a group is joined. Heptanoyl(6-Me) = CC(C)CCCCC(=O)*; X1 = CC[C@H](C)CCCCC(=O)*; Dab = NCC[C@H](N)C(=O)O

The molecule `CC(C)CCCCC(=O)N[C@@H](CCN)C(=O)N[C@H](C(=O)N[C@@H](CCN)C(=O)N[C@H]1CCNC(=O)[C@H]([C@@H](C)O)NC(=O)[C@H](CCN)NC(=O)[C@H](CCN)NC(=O)[C@H](CC(C)C)NC(=O)[C@@H](Cc2ccccc2)NC(=O)[C@H](CCN)NC1=O)[C@@H](C)O` [PMB2, polymyxin B2] ({Heptanoyl(6-Me)}-[Dab]T[Dab][Dab][Dab][dF]L[Dab][Dab]T; lactam 4-C) showed a Cmax in data set [1] of 1000 ng/mL.

Turning to `CC[C@H](C)CCCCC(=O)N[C@@H](CCN)C(=O)N[C@H](C(=O)N[C@@H](CCN)C(=O)N[C@H]1CCNC(=O)[C@H]([C@@H](C)O)NC(=O)[C@H](CCN)NC(=O)[C@H](CCN)NC(=O)[C@H](CC(C)C)NC(=O)[C@@H](Cc2ccccc2)NC(=O)[C@H](CCN)NC1=O)[C@@H](C)O` [PMB, polymyxin B] (X1-[Dab]T[Dab][Dab][Dab][dF]L[Dab][Dab]T; lactam 4-C), the “overall AKI incidence” value in the data set on critically ill patients [2] (30 of 55 patients on intravenous PMB, KDIGO definition) is on record as 54.5%. Further, the “patients who developed AKI on Day 3” value in the data set on critically ill patients [2] (after PMB administration) is listed as 13.3%. The “patients who developed AKI within 7 days” value with critically ill patients [2] (share of the AKI group (n = 30)) is given as 46.7%. Besides, the 30-day mortality rate in the data set with critically ill patients [3] (AKI group) was 46.7%; in the data set on critically ill patients [3] (non-AKI group) it was 20%. The AUC(0-t) was 128 ± 36.2 µg·h/mL in data set [4] (based on Cmin(B) and Cmax(B), AKI (n = 30)); 102 ± 30.9 µg·h/mL in data set [4] (based on Cmin(B) and Cmax(B), Non-AKI (n = 25)); 116 ± 36 µg·h/mL in data set [4] (based on Cmin(B) and Cmax(B), Overall (n = 55)); 110 ± 31.3 µg·h/mL in data set [4] (based on Cmin(B), C1/2t(B), and Cmax(B), AKI (n = 30)); 85.4 ± 24.4 µg·h/mL in data set [4] (based on Cmin(B), C1/2t(B), and Cmax(B), Non-AKI (n = 25)); 99.1 ± 30.8 µg·h/mL in data set [4] (based on Cmin(B), C1/2t(B), and Cmax(B), Overall (n = 55)). Moreover, the “AUC0–24, first-order pharmacokinetic equation, based on C1/2t(B) and Cmax(B) (AUC1/2t,max)” value in data set [4] (setting [6]) is 103.7 ± 31.2 µg·h/mL. Further, the “AUC0–24, first-order pharmacokinetic equation, based on Cmin(B) and C1/2t(B)” value in data set [4] (setting [6]) was 100.7 ± 34.8 µg·h/mL; in data set [4] (setting [7]), 72.8 ± 21.2 µg·h/mL; in data set [4] (setting [8]) it was 88.1 ± 32.3 µg·h/mL. In addition, the figures for the “AUC0–24, first-order pharmacokinetic equation, based on Cmin(B) and Cmax(B)” value in data set [4] (setting [6]), in data set [4] (setting [7]) and in data set [4] (setting [8]) were 115.7 ± 35.1 µg·h/mL, 90.2 ± 28.4 µg·h/mL and 104.1 ± 34.4 µg·h/mL, respectively. The “optimal cutoff value of C1/2t for predicting PMB-induced AKI” value with critically ill patients [5] (ROC curve, Youden index, p = 0.002, 66.7% sensitivity, 72% specificity) was 3.47 µg/mL. The “C1/2t at which the probability of AKI was >50%” value in the data set with critically ill patients [5] (univariate logistic regression, Equation 5) is at least 3.24 mg/L. Also, in the data set on patients receiving PMB (ref 16 (Han et al.)), the “trough concentration limit suggested to reduce the risk of AKI” value is under 3.13 mg/L. Further, the “nephrotoxicity compared with colistin” value with patients receiving PMB (systematic review and meta-analysis) was “lower nephrotoxicity than colistin”.

As for `CC[C@H](C)CCCCC(=O)N[C@@H](CCN)C(=O)N[C@H](C(=O)N[C@@H](CCN)C(=O)N[C@H]1CCNC(=O)[C@H]([C@@H](C)O)NC(=O)[C@H](CCN)NC(=O)[C@H](CCN)NC(=O)[C@H](CC(C)C)NC(=O)[C@@H](Cc2ccccc2)NC(=O)[C@H](CCN)NC1=O)[C@@H](C)O` [PMB1, polymyxin B1] (X1-[Dab]T[Dab][Dab][Dab][dF]L[Dab][Dab]T; lactam 4-C), the peak concentration above which the probability of AKI would be >50% with patients receiving PMB (ref 17 (Deng et al.)) was over 5.23 µg/mL.

In general, Cmax refers to the highest concentration seen after dosing. By AUC(0-t) is commonly meant exposure summed from dosing to a finite time, without extrapolation to infinity.

(Values after paper PMC10725268 (CPT: Pharmacometrics & Systems Pharmacology, 2023).)
